# Measured values: PMC3741069 (Biochemistry, 2013)
# Positions count from the first letter of the chain named.
# Legend:
# nitrate reductase (NarB) [1] = target: T1, nitrate reductase (NarB) (Synechococcus elongatus, UniProt P39458, R84Q); experiment: spectral perturbation titration; assay type: binding
# T1 sequence (P39458 15-729 R84Q): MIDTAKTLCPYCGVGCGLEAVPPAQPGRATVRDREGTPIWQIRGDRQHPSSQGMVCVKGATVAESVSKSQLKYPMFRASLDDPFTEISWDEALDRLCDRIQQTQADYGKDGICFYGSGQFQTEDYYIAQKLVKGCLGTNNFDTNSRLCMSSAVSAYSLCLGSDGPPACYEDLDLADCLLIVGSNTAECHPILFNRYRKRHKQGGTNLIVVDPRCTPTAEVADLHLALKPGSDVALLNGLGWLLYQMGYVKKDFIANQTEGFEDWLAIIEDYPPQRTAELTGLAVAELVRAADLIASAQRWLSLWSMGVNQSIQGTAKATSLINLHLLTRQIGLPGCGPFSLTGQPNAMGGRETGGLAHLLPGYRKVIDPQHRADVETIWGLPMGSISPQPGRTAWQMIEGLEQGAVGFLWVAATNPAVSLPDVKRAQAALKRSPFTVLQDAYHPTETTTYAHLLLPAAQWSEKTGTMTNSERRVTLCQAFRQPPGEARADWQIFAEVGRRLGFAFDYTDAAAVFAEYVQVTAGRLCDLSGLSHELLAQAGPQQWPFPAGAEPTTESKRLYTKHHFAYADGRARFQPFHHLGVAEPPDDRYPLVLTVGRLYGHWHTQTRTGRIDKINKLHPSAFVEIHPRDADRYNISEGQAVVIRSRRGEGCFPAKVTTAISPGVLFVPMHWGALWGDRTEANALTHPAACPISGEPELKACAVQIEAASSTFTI
# How it was run: (§1)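 Single-residue NarB variants were made by site-directed mutagenesis and expressed and purified as for wild type (His6, Co affinity, DEAE, gel filtration). Complex formation with ferredoxin or nitrate was followed by difference absorbance at variant-specific wavelength pairs chosen for signal:noise. The change at saturating nitrate was taken as 100% complex. Kd came from fitting perturbation magnitude against ligand concentration to a single binding isotherm.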
# nitrate reductase (NarB) [2] = target: T2, nitrate reductase (NarB) (Synechococcus elongatus, UniProt P39458, K144Q); experiment: spectral perturbation titration; assay type: binding
# T2 sequence (P39458 15-729 K144Q): T1 sequence (P39458 15-729 R84Q) with Q70R, K130Q
# How it was run: as §1
smiles,measurement,setting,value
O=[N+]([O-])O [nitrate],Kd,nitrate reductase (NarB) [1],5.5 ± 2.2 µM
same,Kd,nitrate reductase (NarB) [2],19 ± 6.8 µM
